Assay results reported in ChEMBL document CHEMBL1122967 (J Med Chem, 1985).
One block for each compound: values may come before it.

Assays:
Assay type in all cases: ADME, organism-based
Details in all cases: in vivo
Rattus norvegicus [1] = species: Rattus norvegicus; experiment: Ratio of striatum/cerebellum distribution in rat after 2 hr
Procedure, shortened: (§1)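 Rats received the radioiodinated ligand intravenously and were killed with ether at 1 h or 2 h (six per time point). Organs and brain regions (striatum, cerebellum, thalamus, rest of brain) were sampled and counted. Uptake was calculated as percent injected dose per gram tissue, reported ± SD. The striatum/cerebellum ratio was taken from the regional uptake values.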

Rattus norvegicus [2] = experiment: Distribution of [125I]AC in striatum after intravenous administration in rat after 1hour, expressed as percent dose/gram; procedure, shortened: as §1
Rattus norvegicus [3] = experiment: Distribution of [125I]AC in thalamus after intravenous administration in rat after 2hours, expressed as percent dose/gram; procedure, shortened: as §1
Rattus norvegicus [4] = species: Rattus norvegicus; experiment: Ratio of striatum/cerebellum distribution in rat after 1 hr; procedure, shortened: as §1
Rattus norvegicus [5] = experiment: Distribution of [125I]AC in rest of the brain after intravenous administration in rat after 1hour, expressed as percent dose/gram; procedure, shortened: as §1
Rattus norvegicus [6] = experiment: Distribution of [125I]-AC in heart after intravenous administration in rat after 2hours, expressed as percent dose/gram; procedure, shortened: as §1
Rattus norvegicus [7] = experiment: Distribution of [125I]-AC in thalamus after intravenous administration in rat after 1hour, expressed as percent dose/gram; procedure, shortened: as §1
Rattus norvegicus [8] = experiment: Distribution of [125I]-AC in blood after intravenous administration in rat after 2hours, expressed as percent dose/gram; procedure, shortened: as §1
Rattus norvegicus [9] = experiment: Distribution of [125I]AC in cerebellum after intravenous administration in rat after 1hour, expressed as percent dose/gram; procedure, shortened: as §1
Rattus norvegicus [10] = experiment: Distribution of [125I]AC in striatum after intravenous administration in rat after 2hours, expressed as percent dose/gram; procedure, shortened: as §1
Rattus norvegicus [11] = experiment: Distribution of [125I]-AC in cerebellum after intravenous administration in rat after 2hours, expressed as percent dose/gram; procedure, shortened: as §1
Rattus norvegicus [12] = experiment: Distribution of [125I]AC in blood after intravenous administration in rat after 1hour, expressed as percent dose/gram; procedure, shortened: as §1
Rattus norvegicus [13] = experiment: Distribution of [125I]AC in heart after intravenous administration in rat after 1hour, expressed as percent dose/gram; procedure, shortened: as §1
Rattus norvegicus [14] = experiment: Distribution of [125I]AC in rest of the brain after intravenous administration in rat after 2hours, expressed as percent dose/gram; procedure, shortened: as §1
Rattus norvegicus [15] = experiment: Distribution of [125I]iodoclebopride in striatum after intravenous administration in rat after 2hours, expressed as percent dose/gram; procedure, shortened: as §1
Rattus norvegicus [16] = experiment: Distribution of [125I]Iodoclebopride in rest of the brain after intravenous administration in rat after 2hours, expressed as percent dose/gram; procedure, shortened: as §1
Rattus norvegicus [17] = experiment: Distribution of [125I]iodoclebopride in cerebellum after intravenous administration in rat after 1hour, expressed as percent dose/gram; procedure, shortened: as §1
Rattus norvegicus [18] = experiment: Distribution of [125I]iodoclebopride in heart after intravenous administration in rat after 2hours, expressed as percent dose/gram; procedure, shortened: as §1
Rattus norvegicus [19] = experiment: Distribution of [125I]iodoclebopride in blood after intravenous administration in rat after 2hours, expressed as percent dose/gram; procedure, shortened: as §1
Rattus norvegicus [20] = experiment: Distribution of [125I]iodoclebopride in thalamus after intravenous administration in rat after 2hours, expressed as percent dose/gram; procedure, shortened: as §1
Rattus norvegicus [21] = experiment: Distribution of [125I]iodoclebopride in thalamus after intravenous administration in rat after 1hour, expressed as percent dose/gram; procedure, shortened: as §1
Rattus norvegicus [22] = experiment: Distribution of [125I]Iodoclebopride in rest of the brain after intravenous administration in rat after 1hour, expressed as percent dose/gram; procedure, shortened: as §1
Rattus norvegicus [23] = experiment: Distribution of [125I]iodoclebopride in heart after intravenous administration in rat after 1hour, expressed as percent dose/gram; procedure, shortened: as §1
Rattus norvegicus [24] = experiment: Distribution of [125I]iodoclebopride in blood after intravenous administration in rat after 1hour, expressed as percent dose/gram; procedure, shortened: as §1
Rattus norvegicus [25] = experiment: Distribution of [125I]iodoclebopride in cerebellum after intravenous administration in rat after 2hours, expressed as percent dose/gram; procedure, shortened: as §1
Rattus norvegicus [26] = experiment: Distribution of [125I]iodoclebopride in striatum after intravenous administration in rat after 1hour, expressed as percent dose/gram; procedure, shortened: as §1

- Ratio (Rattus norvegicus [1]): 1.65
- Tissue distribution (Rattus norvegicus [2]): 0.5%
- Tissue distribution (Rattus norvegicus [3]): 0.22%
- Ratio (Rattus norvegicus [4]): 1.92
- Tissue distribution (Rattus norvegicus [5]): 0.18%
- Tissue distribution (Rattus norvegicus [6]): 0.3%
- Tissue distribution (Rattus norvegicus [7]): 0.27%
- Tissue distribution (Rattus norvegicus [8]): 0.29%
- Tissue distribution (Rattus norvegicus [9]): 0.26%
- Tissue distribution (Rattus norvegicus [10]): 0.38%
- Tissue distribution (Rattus norvegicus [11]): 0.23%
- Tissue distribution (Rattus norvegicus [12]): 0.33%
- Tissue distribution (Rattus norvegicus [13]): 0.35%
- Tissue distribution (Rattus norvegicus [14]): 0.16%
Compound: COc1cc(N)c(I)cc1C(=O)NC1CCN(Cc2ccccc2)CC1

- Ratio (Rattus norvegicus [1]): 2.37
- Tissue distribution (Rattus norvegicus [15]): 2.52%
- Tissue distribution (Rattus norvegicus [16]): 0.73%
- Ratio (Rattus norvegicus [4]): 2.23
- Tissue distribution (Rattus norvegicus [17]): 1.13%
- Tissue distribution (Rattus norvegicus [18]): 1.34%
- Tissue distribution (Rattus norvegicus [19]): 0.34%
- Tissue distribution (Rattus norvegicus [20]): 1.12%
- Tissue distribution (Rattus norvegicus [21]): 1.25%
- Tissue distribution (Rattus norvegicus [22]): 0.78%
- Tissue distribution (Rattus norvegicus [23]): 1.61%
- Tissue distribution (Rattus norvegicus [24]): 0.32%
- Tissue distribution (Rattus norvegicus [25]): 1.06%
- Tissue distribution (Rattus norvegicus [26]): 2.52%
Compound: COc1cc(N=[N+]=[N-])c(I)cc1C(=O)NC1CCN(Cc2ccccc2)CC1 [IODOAZIDOCLEBOPRIDE]
